Columns and labels:
Rattus norvegicus [1] = organism: Rattus norvegicus; experiment: Effect of specific activity of compound on biodistribution in rats blood 1 hr after injection at the dose of 2.5 mg value expressed in average % dose per organ; value may range from 0.58 to 0.71; assay type: ADME, organism-based; conditions: in vivo
In short: (§1)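 Rats received an intravenous injection of the I-125 labeled diamine with added unlabeled carrier (6.25, 2.5, 0.25 or 0.025 mg per dose). At 1 h, organs were counted. Percent dose per organ came from comparing tissue radioactivity with diluted aliquots of the injected dose. Values are the average and range of 3 rats. Brain/blood ratio was taken from % dose per gram, calculated using mean organ weights (brain 1.65 g; blood 18 g).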

Rattus norvegicus [2] = organism: Rattus norvegicus; experiment: Effect of specific activity of compound on biodistribution in rats blood 1 hr after injection at the dose of 6.25 mg value expressed in average % dose per organ; value may range from 0.55 to 0.64; assay type: ADME, organism-based; conditions: in vivo; in short: as §1
Rattus norvegicus [3] = experiment: Biodistribution of I-125 labeled compound in rat blood, 1 hr after intravenous injection. value expressed in average % dose per organ; value may range from 0.92 to 1.31; assay type: ADME, organism-based; conditions: in vivo
Rattus norvegicus [4] = organism: Rattus norvegicus; experiment: Effect of specific activity of compound on biodistribution in rats brain after injection at the dose of 0.025 mg value expressed in average % dose per organ; value may range from 1.39 to 1.56; assay type: ADME, organism-based; conditions: in vivo; in short: as §1
Rattus norvegicus [5] = organism: Rattus norvegicus; experiment: Effect of specific activity of compound on biodistribution in rats thyroid 1 hr after injection at the dose of 0.25 mg value expressed in average % dose per organ; value may range from 0.17 to 0.19; assay type: ADME, organism-based, Thyroid gland; conditions: in vivo; in short: as §1
Rattus norvegicus [6] = organism: Rattus norvegicus; experiment: Effect of specific activity of compound on biodistribution in rats thyroid 1 hr after injection at the dose of 6.25 mg value expressed in average % dose per organ; value may range from 0.09 to 0.11; assay type: ADME, organism-based, Thyroid gland; conditions: in vivo; in short: as §1
Rattus norvegicus [7] = experiment: Biodistribution of I-125 labeled compound in rat blood, 2 min after intravenous injection. value expressed in average % dose per organ; value may range from 2.42 to 2.84; assay type: ADME, organism-based; conditions: in vivo
Rattus norvegicus [8] = experiment: Biodistribution of I-125 labeled compound in rat liver, 2 min after intravenous injection. value expressed in average % dose per organ; value may range from 7.90 to 10.6; assay type: ADME, organism-based; conditions: in vivo
Rattus norvegicus [9] = experiment: Biodistribution of I-125 labeled compound in rat thyroid, 1 hr after intravenous injection. value expressed in average % dose per organ; value may range from 0.17 to 0.23; assay type: ADME, organism-based, Thyroid gland; conditions: in vivo
Rattus norvegicus [10] = experiment: Biodistribution of I-125 labeled compound in rat thyroid, 2 min after intravenous injection. value expressed in average % dose per organ; value may range from 0.20 to 0.23; assay type: ADME, organism-based, Thyroid gland; conditions: in vivo
Rattus norvegicus [11] = organism: Rattus norvegicus; experiment: Effect of specific activity of compound on biodistribution in rats blood 1 hr after injection at the dose of 0.025 mg value expressed in average % dose per organ; value may range from 0.84 to 0.99; assay type: ADME, organism-based; conditions: in vivo
[12] = Biodistribution of […] in a monkey thyroid. 1 hr after intravenous injection. the value expressed in %dose/gram; assay type: ADME, organism-based, Thyroid gland; conditions: simiiformes, in vivo
In short: (§2)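 Monkey sedated with ketamine and anesthetized with nembutal, then given ~100 μCi [125I] label (~7 mCi/mg) intravenously. Killed 1 h later by nembutal overdose. Organs dissected, weighed and counted. % dose per organ found against diluted injected-dose aliquots; % dose per gram also reported; brain/blood from per-gram values. Single animal.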

Rattus norvegicus [13] = experiment: Biodistribution of I-125 labeled compound in rat heart, 1 hr after intravenous injection. value expressed in average % dose per organ; value may range from 0.97 to 1.26; assay type: ADME, organism-based; conditions: in vivo
Rattus norvegicus [14] = organism: Rattus norvegicus; experiment: Effect of specific activity of compound on biodistribution in rats heart 1 hr after injection at the dose of 6.25 mg value expressed in average % dose per organ; value may range from 0.30 to 0.36; assay type: ADME, organism-based; conditions: in vivo; in short: as §1
Rattus norvegicus [15] = organism: Rattus norvegicus; experiment: Effect of specific activity of compound on biodistribution in rats liver 1 hr after injection at the dose of 6.25 mg value expressed in average % dose per organ; value may range from 16.5 to 17.2; assay type: ADME, organism-based; conditions: in vivo; in short: as §1
Rattus norvegicus [16] = organism: Rattus norvegicus; experiment: Effect of specific activity of compound on biodistribution in rats liver after injection at the dose of 0.025 mg value expressed in average % dose per organ; value may range from 6.23 to 7.26; assay type: ADME, organism-based; conditions: in vivo; in short: as §1
Rattus norvegicus [17] = organism: Rattus norvegicus; experiment: Distribution coefficient at pH 7.0 in rat; assay type: ADME, organism-based
In short: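 Octanol/buffer partition: I-125 labeled diamine mixed with 3 g each of 1-octanol and 0.1 M phosphate buffer at pH 7.0 or 7.4, vortexed 3× 1 min, centrifuged 5 min. Two 0.5 g samples of each layer counted. Value is cpm/g octanol over cpm/g buffer, usually repeated three times.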

[18] = The protein binding ability of compound was expressed in Percent free; assay type: ADME; conditions: read-out: % free
In short: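 Binding to pooled human serum was measured by equilibrium dialysis. 0.4 mL serum and 0.4 mL 0.15 M phosphate buffer, pH 7.4, were separated by a membrane, and 0.025 μCi radiolabeled diamine was added on the buffer side. Cells were rotated at 37 °C for 18 h, and aliquots from both sides were weighed and counted. % free = buffer/serum radioactivity concentration ratio × 100. The membrane was also counted.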

Rattus norvegicus [19] = organism: Rattus norvegicus; experiment: Effect of specific activity of compound on biodistribution in rats brain to blood ratio 1 hr after injection at the dose of 6.25 mg value expressed in % dose per gram ratio; assay type: ADME, organism-based; in short: as §1
Rattus norvegicus [20] = experiment: Biodistribution of I-125 labeled compound in rat lungs, 2 min after intravenous injection. value expressed in average % dose per organ; value may range from 15.7 to 18.7; assay type: ADME, organism-based, Lung; conditions: in vivo
Rattus norvegicus [21] = experiment: Biodistribution of I-125 labeled compound in rat muscle, 1 hr after intravenous injection. value expressed in average % dose per organ; value may range from 8.99 to 14.4; assay type: ADME, organism-based, Muscle tissue; conditions: in vivo
Rattus norvegicus [22] = experiment: Biodistribution of I-125 labeled compound in rat muscle, 2 min after intravenous injection value expressed in average % dose per organ; value may range from 5.84 to 12.8; assay type: ADME, organism-based, Muscle tissue; conditions: in vivo
[23] = Biodistribution of […] compound in a monkey bone. 1 hr after intravenous injection. the value expressed in %dose/organ; assay type: ADME, organism-based, Bone element; conditions: simiiformes, in vivo; in short: as §2
[24] = Biodistribution of [123I]- compound in a monkey brain. 1 hr after intravenous injection. the value expressed in %dose/organ; assay type: ADME, organism-based; conditions: simiiformes, in vivo
Rattus norvegicus [25] = organism: Rattus norvegicus; experiment: Effect of specific activity of compound on biodistribution in rats muscle 1 hr after injection at the dose of 2.5 mg value expressed in average % dose per organ; value may range from 12.7 to 18.3; assay type: ADME, organism-based, Muscle tissue; conditions: in vivo; in short: as §1
Rattus norvegicus [26] = experiment: Biodistribution of I-125 labeled compound in rat brain to blood ratio, 1 hr after intravenous injection. value expressed in % dose per gram ratio; assay type: ADME, organism-based
In short: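 Rats given I-125 diamine iv; tissue activity at 2 min or 1 h compared with diluted injected-dose aliquots. % dose per gram approximated as % dose per organ divided by mean organ weight (brain 1.65 g; blood 18 g). Ratio taken from the per-gram values.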

[27] = Biodistribution of [125I]- compound in a monkey blood. 1 hr after intravenous injection. the value expressed in %dose/gram; conditions: simiiformes, in vivo
[28] = Biodistribution of [125I]- compound in a monkey muscle. 1 hr after intravenous injection. the value expressed in %dose/gram; conditions: simiiformes, in vivo
[29] = Biodistribution of [125I]- compound in a monkey spleen. 1 hr after intravenous injection. the value expressed in%dose/organ; conditions: simiiformes, in vivo
[30] = Biodistribution of [125I]- compound in a monkey brain to blood ratio 1 hr after intravenous injection. the value expressed in %dose/gram; conditions: simiiformes, in vivo

Cc1cc(I)cc(CNCCCN(C)C)c1O
Average dose per organ (Rattus norvegicus [1]): 0.65% | Average dose per organ (Rattus norvegicus [2]): 0.61% | Average dose per organ (Rattus norvegicus [3]): 1.1% | Average dose per organ (Rattus norvegicus [4]): 1.47% | Average dose per organ (Rattus norvegicus [5]): 0.17% | Average dose per organ (Rattus norvegicus [6]): 0.1% | Average dose per organ (Rattus norvegicus [7]): 2.63% | Average dose per organ (Rattus norvegicus [8]): 9.51% | Average dose per organ (Rattus norvegicus [9]): 0.19% | Average dose per organ (Rattus norvegicus [10]): 0.22% | Average dose per organ (Rattus norvegicus [11]): 0.91% | Dose/g [12]: 0.039% | Average dose per organ (Rattus norvegicus [13]): 1.11% | Average dose per organ (Rattus norvegicus [14]): 0.33% | Average dose per organ (Rattus norvegicus [15]): 16.7% | Average dose per organ (Rattus norvegicus [16]): 6.74% | Distribution coefficient (Rattus norvegicus [17]): 3.39 | fraction unbound [18]: 0.483 | Ratio (Rattus norvegicus [19]): 43% | Average dose per organ (Rattus norvegicus [20]): 16.9% | Average dose per organ (Rattus norvegicus [21]): 11.9% | Average dose per organ (Rattus norvegicus [22]): 9.24% | Dose per organ [23]: 1.53% | Dose per organ [24]: 3.18% | Average dose per organ (Rattus norvegicus [25]): 16.2% | Ratio (Rattus norvegicus [26]): 19.7% | Dose/g [27]: 0.002% | Dose/g [28]: 0.00491% | Dose per organ [29]: 2.39% | Ratio [30]: 17.5

Source: ChEMBL document CHEMBL1122426, “Radioiodine-labeled N,N-dimethyl-N'-(2-hydroxy-3-alkyl-5-iodobenzyl)-1,3-propanediamines for brain perfusion imaging” (J Med Chem, 1983)
